# Assay results from different studies.
# Protocols differ between the studies behind these lines.
# DPP4: Dipeptidyl peptidase 4 (DPP4, Homo sapiens, UniProt P27487)
# 1-deoxy-D-xylulose 5-phosphate reductoisomerase: 1-deoxy-D-xylulose 5-phosphate reductoisomerase (Mycobacterium tuberculosis, UniProt P9WNS1)
# pknB: Serine/threonine-protein kinase PknB (pknB, Mycobacterium tuberculosis, UniProt P9WI81)
# ENAH: Protein enabled homolog (ENAH, UniProt Q8N8S7)
SMILES,target,observed,action,technique,pH,measurement,value
CC(C)C[C@H](NC(=O)[C@@H]1CCCN1C(=O)[C@@H](NC(=O)[C@@H]1CCCN1C(=O)[C@@H](N)C(C)C)C(C)C)C(=O)O,DPP4,enzyme activity,inhibitor,absorbance,pH 8,IC50,130 µM
CC(=O)N(O)CCC(c1ccc(-c2cccnc2)cc1)P(=O)(O)O (stereo not shown),1-deoxy-D-xylulose 5-phosphate reductoisomerase,enzyme activity,inhibitor,absorbance,pH 7.5,IC50,0.8 µM
COc1cccc(-c2ccnc(Nc3ccc(N4CCN(C(=O)OC(C)(C)C)CC4)c(C(F)(F)F)c3)n2)c1,pknB,cell-free assay,inhibitor,,,Ki,> 5.9 µM
CC(=O)N[C@@H](CO)C(=O)N[C@@H](Cc1ccccc1)C(=O)N[C@@H](CCC(=O)O)C(=O)N[C@@H](Cc1ccccc1)C(=O)N1CCC[C@H]1C(=O)N1CCC[C@H]1C(=O)N1CCC[C@H]1C(=O)N1CCC[C@H]1C(=O)N[C@H](C(=O)N[C@@H](CCC(=O)O)C(=O)N[C@@H](CC(=O)O)C(=O)N[C@@H](CCC(=O)O)C(=O)N[C@@H](CC(C)C)C(N)=O)[C@@H](C)O,ENAH,binding,,fluorescence,,Kd,13 µM
CC(C)[C@H](N)C(=O)N1CCC[C@H]1C(=O)N[C@H](C(=O)N1CCC[C@H]1C(=O)N[C@@H](CO)C(=O)O)C(C)C,DPP4,enzyme activity,inhibitor,absorbance,pH 8,IC50,92.9 µM
CC(=O)N(O)CCC(c1ccc2c(c1)OCO2)P(=O)(O)O (stereo not shown),1-deoxy-D-xylulose 5-phosphate reductoisomerase,enzyme activity,inhibitor,absorbance,pH 7.5,IC50,1.5 µM
CC(=O)N[C@@H](Cc1ccccc1Cl)C(=O)N1CCC[C@H]1C(=O)N1CCC[C@H]1C(=O)N1CCC[C@H]1C(=O)N1CCC[C@H]1C(=O)N[C@H](C(=O)N[C@@H](CCC(=O)O)C(=O)N[C@@H](CC(=O)O)C(=O)N[C@@H](CCC(=O)O)C(=O)N[C@@H](C)C(N)=O)[C@@H](C)O,ENAH,binding,,fluorescence,,Kd,3.5 µM
CC(=O)N(O)CCC(c1cc2ccccc2o1)P(=O)(O)O (stereo not shown),1-deoxy-D-xylulose 5-phosphate reductoisomerase,enzyme activity,inhibitor,absorbance,pH 7.5,IC50,9.6 µM
CC(C)(C)OC(=O)N1CCN(c2ccc(Nc3nccc(-c4ccccc4)n3)cc2C(F)(F)F)CC1,pknB,cell-free assay,inhibitor,,,Ki,> 5.9 µM
CC(C)[C@H](N)C(=O)N1CCC[C@H]1C(=O)N[C@H](C(=O)N1CCC[C@H]1C(=O)N[C@@H](CCCCN)C(=O)O)C(C)C,DPP4,enzyme activity,inhibitor,absorbance,pH 8,IC50,104 µM
